TRPC6 inh = blocks the mouse TRPC6 cation channel; Q61143; HEK293-TRPC6, membrane potential dye, ACh-evoked depolarization; active compounds read low; B-score at 10 µM; hit rate 1.1% among 310,000;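 active means B-score under library mean minus 3 SD, initial fluorescence not abnormally high, positive integrated signal ratio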;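 further: B-score derived from integrated fluorescence ratio over the kinetic read; more negative B-score means stronger inhibition of depolarization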
Target sequence (Q61143 whole entry, looked up): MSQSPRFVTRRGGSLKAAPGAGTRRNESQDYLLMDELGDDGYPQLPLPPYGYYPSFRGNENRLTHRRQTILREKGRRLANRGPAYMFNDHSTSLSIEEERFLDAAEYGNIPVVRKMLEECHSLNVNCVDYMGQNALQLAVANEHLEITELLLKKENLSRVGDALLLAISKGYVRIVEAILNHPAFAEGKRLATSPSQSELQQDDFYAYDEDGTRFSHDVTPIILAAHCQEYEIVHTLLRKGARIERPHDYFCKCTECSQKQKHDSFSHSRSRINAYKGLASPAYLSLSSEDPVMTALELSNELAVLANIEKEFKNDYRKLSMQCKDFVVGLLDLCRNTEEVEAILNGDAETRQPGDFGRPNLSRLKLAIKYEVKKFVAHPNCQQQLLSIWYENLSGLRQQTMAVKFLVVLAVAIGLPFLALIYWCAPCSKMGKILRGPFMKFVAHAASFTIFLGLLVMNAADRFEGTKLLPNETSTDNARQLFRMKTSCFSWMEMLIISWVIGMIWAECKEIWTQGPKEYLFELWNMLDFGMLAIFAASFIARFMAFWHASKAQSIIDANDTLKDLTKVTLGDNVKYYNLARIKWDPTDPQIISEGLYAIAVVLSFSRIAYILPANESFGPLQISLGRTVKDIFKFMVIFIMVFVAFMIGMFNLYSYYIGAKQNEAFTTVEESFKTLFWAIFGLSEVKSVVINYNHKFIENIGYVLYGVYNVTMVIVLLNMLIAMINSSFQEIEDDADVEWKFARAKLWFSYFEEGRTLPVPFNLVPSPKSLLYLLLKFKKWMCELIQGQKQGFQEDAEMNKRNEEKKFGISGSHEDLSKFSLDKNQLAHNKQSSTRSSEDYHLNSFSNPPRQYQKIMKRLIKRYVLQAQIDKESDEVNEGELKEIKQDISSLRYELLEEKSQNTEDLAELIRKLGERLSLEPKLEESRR
TRPC4 inh = blocks the mouse TRPC4 cation channel; B-score at 10 µM; Q9QUQ5; hit rate 0.39% among 300,000; HEK293 TRPC4beta/mu-opioid, DAMGO-evoked Fluo4 calcium flux; active compounds read low;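 active means B-score over 3 SD under the library average, no early fluorescence shift, positive overall ratio signal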
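Test system – stable TRPC4beta/mu-opioid receptor HEK293 cells · Probe or stimulus – DAMGO, a submaximal dose followed by a maximal one · Dosing – one concentration per compound · Signal – Fluo4 calcium fluorescence by kinetic imaging, 5 s 1 Hz baseline · Evaluation – per-well B score of integrated baseline-normalized Fluo4 ratio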
TRPC4 act = activators of mouse TRPC4 channel; Q9QUQ5; HEK293 TRPC4beta/mu-opioid, Fluo4 calcium fluorescence; active compounds read high; B-score at 10 µM; hit rate 0.49% among 310,000;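 active means B-score above 5 SD of library B-scores, and initial fluorescence ratio not above library mean plus 5 SD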;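 further: positive B-score marks a calcium rise read as TRPC4 activation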
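Assay system – TRPC4beta and mu-opioid receptor HEK293 stable cells · Measured by – Fluo4 fluorescence, kinetic · Schedule – dye loading 45 min room temperature, 110 s kinetic read · Read-out – B-scored integrated calcium fluorescence ratio · Controls – buffer and maximal DAMGO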
TRPC6 act = activators of mouse TRPC6 channel; HEK293-TRPC6 membrane potential dye fluorescence; active compounds read high; B-score at 10 µM; hit rate 0.13% among 310,000;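 active means B-score of the integrated fluorescence ratio above library mean plus 3 SD, and starting fluorescence ratio within library mean plus 5 SD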;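 further: higher score means more depolarization so channel activation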
TRPC4 PAM = TRPC4 (mouse) allosteric potentiation. Q9QUQ5. hit rate 0.42% among 310,000. B-score at 10 µM. AID 2227. HEK293 TRPC4beta/mu-opioid, DAMGO EC20, Fluo-4 Ca2+ flux; active compounds read high;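 active means B-score of calcium response area above 5 SD of library B-scores, with initial fluorescence ratio within 5 SD of library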
TRPC4 sel inh 2 = second check of whether TRPC6 inhibitors also affect mouse TRPC4. shares compounds with TRPC6 inh. HEK293 TRPC4/MOR, membrane potential dye fluorescence; channel activated by saturating DAMGO dose. inhibition, % at 10 µM. hit rate 42% among 920;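 active means compounds whose fluorescence signal differed from control wells by over 3 SD, either direction, in both duplicate plates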
TRPC4 spec = tests whether TRPC6 inhibitors also affect mouse TRPC4. hit rate 61% among 920. HEK293 TRPC4/mu-opioid, membrane potential fluorescence. shares compounds with TRPC6 inh. AID 2777. activity change, negative = inhibition, % at 10 µM;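 active means rise or fall in signal beyond 3 SD of buffer-only wells in both replicate plates, either sign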;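 further: integrated kinetic ratio of fluorescence range over baseline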
HEK293 MPD ctr 2-1 = parental HEK293 nonspecific activity of TRPC6 inhibitors, second screen | signal change vs control, % at 10 µM | parental HEK293 membrane potential dye fluorescence; maximal acetylcholine challenge after compound addition | hit rate 31% among 920 | shares compounds with TRPC6 inh;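 active means membrane potential signal moving either way by over 3 SD of the maximum-effect control, in both duplicate plates, meaning non-specific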
HEK293 MPD ctr-1 = counter-screen for TRPC6 inhibitors: effect in parental HEK293 cells; shares compounds with TRPC6 inh; parental HEK293 membrane potential dye fluorescence; membrane potential signal change, % at 10 µM; hit rate 60% among 920;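 active means membrane potential signal shifting up or down by more than 3 SD of buffer-only wells, on both duplicate plates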
HEK293 MPD ctr-2 = checks TRPC6 modulator effects in parental HEK293 cells | shares compounds with TRPC6 inh | membrane potential dye fluorescence | membrane potential signal change, % at 10 µM | hit rate 51% among 2,400;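 active means membrane potential signal moves up or down beyond 5 SD from buffer-only wells, on both duplicate plates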
HEK293 MPD ctr 2-2 = second check of TRPC6 modulator effects in parental HEK293 cells; inhibition, % at 10 µM; hit rate 14% among 2,400; shares compounds with TRPC6 inh; membrane potential dye fluorescence; after compound, maximal acetylcholine stimulation;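 active means membrane potential signal drops by more than 5 SD from the mean control signal, in both duplicate plates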
TRPC4/MOR mod = selectivity of TRPC6 modulators against mouse TRPC4; AID 488927; hit rate 69% among 2,400; percent change from control (negative = decrease, positive = increase), % at 10 µM; shares compounds with TRPC6 inh; HEK293 TRPC4/mu-opioid, membrane potential fluorescence;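 active means membrane potential signal moved up or down beyond 5 SD of buffer control wells, in both duplicate plates, actives on both sides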
TRPC4 ctr inh 2 = second selectivity test of TRPC6 modulators against mouse TRPC4; shares compounds with TRPC6 inh; HEK293 TRPC4/mu-opioid, membrane potential dye fluorescence; stimulated with maximal-effect DAMGO; inhibition, % at 10 µM; hit rate 55% among 2,400; AID 488928;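 active means drop in membrane potential signal beyond 5 SD of the control wells in both duplicate plates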;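 further: TRPC4 counter screen for TRPC6 hits run under conditions tuned for TRPC6 not TRPC4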
TRPC6 block conf = confirmation of mouse TRPC6 inhibitors; shares compounds with TRPC6 inh; HEK293-TRPC6, membrane potential dye, ACh-evoked depolarization; inhibition, % at 10 µM; hit rate 43% among 3,300; AID 488960;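 active means fluorescence ratio falls more than 5 SD below the full-stimulation control mean, in both duplicate runs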;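 further: integrated fluorescence ratio of peak minus minimum over baseline after agonist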
TRPC6 act conf = confirmation of mouse TRPC6 activators; shares compounds with TRPC6 inh; HEK293-TRPC6 membrane potential dye fluorescence, FDSS; activation, % at 10 µM; hit rate 11% among 2,800;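 active means ratio signal rise beyond 5 SD above unstimulated control wells' mean, seen in both duplicate runs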
Large screens that a line does not name were inactive (follow-up assays come after a bar, where shown). An excerpt weighted towards active compounds, which were near 2.3% of everything screened.

COCCNC(=O)C(c1cccs1)N(Cc1cccs1)C(=O)Cn1nnc2ccccc21 (stereo unspecified)	none
Cc1cc(NC(=O)CNCC(c2ccccc2)N(C)C)c([N+](=O)[O-])cc1C (stereo unspecified)	TRPC6 inh -9.4 | TRPC4 sel inh 2 64% | TRPC4 spec -12% | HEK293 MPD ctr 2-1 inactive | HEK293 MPD ctr-1 -151% | TRPC6 block conf inactive | TRPC6 act conf inactive
CSCC[C@H](NC(=O)N1CCn2c1nc1ccccc12)C(=O)NCc1ccccc1	none
CN(C)/C=C1/C(=O)N(c2ccc([N+](=O)[O-])cc2)N=C1c1ccccc1	none
CN(CC(=O)Nc1ccccc1-c1ccccc1)Cc1ccccc1Cl	none
CN(C)CCCn1c(SCC(=O)Nc2sc3c(c2C#N)CCCC3)nnc1-c1ccncc1	TRPC6 act 16 | HEK293 MPD ctr-2 187% | HEK293 MPD ctr 2-2 inactive | TRPC4/MOR mod 28% | TRPC4 ctr inh 2 inactive | TRPC6 block conf inactive | TRPC6 act conf 76%
O=C(NC1CCCCC1)C(c1ccccn1)N(C(=O)Cc1cccs1)c1ccc(Cl)cc1 (stereo unspecified)	TRPC6 inh -6.9 | TRPC4 sel inh 2 inactive | TRPC4 spec 22.0% | HEK293 MPD ctr 2-1 inactive | HEK293 MPD ctr-1 10.6% | TRPC6 block conf inactive
CCN1C(=O)/C(=C/c2ccc(N3CCCC3)cc2)NC1=S	TRPC6 act 30 | HEK293 MPD ctr-2 359% | HEK293 MPD ctr 2-2 inactive | TRPC4/MOR mod 235% | TRPC4 ctr inh 2 inactive | TRPC6 block conf inactive | TRPC6 act conf 44%
Cn1c(-c2ccccc2)cnc1NCc1cc2c(cc1[N+](=O)[O-])OCO2	TRPC6 inh -5.6 | HEK293 MPD ctr-2 inactive | HEK293 MPD ctr 2-2 inactive | TRPC4/MOR mod -24% | TRPC4 ctr inh 2 68% | TRPC6 block conf inactive | TRPC6 act conf inactive
CN(CCNC(=O)C1CCN(c2ncnc3c2nc2n3CCCCC2)CC1)Cc1ccccc1	none
COc1ccc(OC)c(CN2CCC(CO)(CCOc3ccccc3)CC2)c1	none
Nc1ccccc1Nc1cc(-c2ccccc2)nn1-c1cccc(Cl)c1	TRPC6 inh -5.6 | HEK293 MPD ctr-2 inactive | HEK293 MPD ctr 2-2 inactive | TRPC4/MOR mod inactive | TRPC4 ctr inh 2 30% | TRPC6 block conf inactive | TRPC6 act conf inactive
O=C(COC(=O)c1cc(=O)[nH]c2ccccc12)NC(=O)NC1CCCCC1	none
CCOc1cc(/C=N/N=C/c2ccc(O)c(OCC)c2)ccc1O	none
CN(C)S(=O)(=O)c1ccc(C(=O)Nc2nnc(-c3cccs3)o2)cc1	none
Cc1ccc(Nc2nc(N)c3ccccc3n2)cc1C	TRPC6 inh -12 | HEK293 MPD ctr-2 -94% | HEK293 MPD ctr 2-2 65% | TRPC4/MOR mod -36% | TRPC4 ctr inh 2 78% | TRPC6 block conf 66% | TRPC6 act conf inactive
CCOC(=O)CSc1nnc(C)n1N	none
Cc1[nH]nc(-c2ccc(O)cc2O)c1-c1ccc(Cl)cc1	TRPC6 inh -5.8, TRPC4 inh -7 | HEK293 MPD ctr-2 -79% | HEK293 MPD ctr 2-2 inactive | TRPC4/MOR mod -22% | TRPC4 ctr inh 2 80% | TRPC6 block conf inactive | TRPC6 act conf inactive
Cc1nn2c(NCCN(C)C)c3c(nc2c1-c1ccccc1)CCCC3	TRPC6 inh -7.3 | HEK293 MPD ctr-2 -192% | HEK293 MPD ctr 2-2 inactive | TRPC4/MOR mod -36% | TRPC4 ctr inh 2 52% | TRPC6 block conf 48% | TRPC6 act conf inactive
CCn1c(/C=C/N(C)c2ccccc2)[n+](CC)c2ccc(Cl)cc21	TRPC6 inh -8.6 | TRPC4 sel inh 2 inactive | TRPC4 spec -29% | HEK293 MPD ctr 2-1 24% | HEK293 MPD ctr-1 -411% | TRPC6 block conf 65% | TRPC6 act conf inactive
CCOC(=O)N1CCC(c2cc(=O)n3[nH]c(-c4ccccc4)cc3n2)CC1	none
CCCCNC(=O)COC(=O)c1ccc(NS(=O)(=O)c2ccc3c(c2)OCCO3)cc1	none
Cc1ccc(SCCNC(=S)Nc2ccc(C)c(C)c2)cc1	TRPC6 inh -5.7 | HEK293 MPD ctr-2 active | HEK293 MPD ctr 2-2 active | TRPC4/MOR mod -266% | TRPC4 ctr inh 2 77% | TRPC6 block conf inactive | TRPC6 act conf inactive
COc1ccc(-c2cc(O)cc(O)c2)cc1	none
COc1cc(/C=N/Nc2nncc3ccccc23)cc(OC)c1OC	TRPC6 inh -7.9 | TRPC4 sel inh 2 inactive | TRPC4 spec -25% | HEK293 MPD ctr 2-1 inactive | HEK293 MPD ctr-1 -458% | TRPC6 block conf inactive | TRPC6 act conf inactive
CC(/C=N/n1c(-c2n[nH]c3c2CCC3)n[nH]c1=S)=C\c1ccco1	TRPC6 inh -8.4 | TRPC4 sel inh 2 inactive | TRPC4 spec inactive | HEK293 MPD ctr 2-1 -11% | HEK293 MPD ctr-1 inactive | TRPC6 block conf 70% | TRPC6 act conf inactive
CCCC[n+]1ccc(-c2nc3ccc([N+](=O)[O-])cc3[nH]2)cc1	TRPC6 inh -6.8 | TRPC4 sel inh 2 56% | TRPC4 spec -17% | HEK293 MPD ctr 2-1 -90% | HEK293 MPD ctr-1 -262% | TRPC6 block conf 73% | TRPC6 act conf inactive
COc1ccc(CNc2nc3ccccc3n2CCN2CCCCC2)c(OC)c1	TRPC6 inh -10.1 | TRPC4 sel inh 2 42.5% | TRPC4 spec 9.3% | HEK293 MPD ctr 2-1 252.0% | HEK293 MPD ctr-1 7.9% | TRPC6 block conf inactive | TRPC6 act conf inactive
